# M5 PAM: CHRM5 positive allosteric modulation; AID 624038; 360,000 tested, 0.3% active; CHO-K1 hM5, Fluo-8 calcium, ACh EC20 PAM; 0% = ACh EC20, 100% = ACh EC100; activation, % at 3 µM;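 active = activation above the run cutoff, the mean activation of all test compounds plus 3 SD, cut at about 18% in these data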
#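 system = human M5 receptor in CHO-K1 cells | reagent = EC20 acetylcholine as agonist stimulus | compound dosing = single-point, 3 µM nominal | incubation = Fluo-8 loading 80 min at 37 °C plus 30 min room temperature | detection = Fluo-8 calcium dye fluorescence, kinetic read | benchmarks = low control EC20 acetylcholine (0%), high control EC100 acetylcholine (100%)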
# M4 ag: CHRM4 agonism in calcium assay; P08173; CHO-K1 hM4/Gqi5, Fluo-8 calcium fluorescence; vehicle 0%, full acetylcholine response 100%; activation, % at 3 µM; 360,000 tested, 0.14% active; AID 624127;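 active = activation above the run mean over all test wells plus 3 SD, cut at about 32% in these data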;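 note: peak over basal fluorescence ratio per well then scaled between controls; 0% = DMSO wells and 100% = acetylcholine at EC100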
# Target sequence (P08173 whole entry, looked up): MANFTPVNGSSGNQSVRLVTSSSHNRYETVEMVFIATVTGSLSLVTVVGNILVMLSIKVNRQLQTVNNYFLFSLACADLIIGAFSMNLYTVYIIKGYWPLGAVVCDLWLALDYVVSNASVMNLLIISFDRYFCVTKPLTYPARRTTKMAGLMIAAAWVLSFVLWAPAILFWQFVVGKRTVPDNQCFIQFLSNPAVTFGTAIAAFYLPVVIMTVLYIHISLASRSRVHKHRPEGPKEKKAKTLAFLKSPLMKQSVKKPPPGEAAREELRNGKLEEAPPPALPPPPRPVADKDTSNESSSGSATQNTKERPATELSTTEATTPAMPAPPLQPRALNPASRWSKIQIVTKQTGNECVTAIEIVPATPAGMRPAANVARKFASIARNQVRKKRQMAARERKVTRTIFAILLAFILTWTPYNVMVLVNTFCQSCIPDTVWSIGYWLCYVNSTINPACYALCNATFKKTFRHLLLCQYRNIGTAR
# M5 ag: CHRM5 agonism in calcium assay. 360,000 tested, 0.19% active. activation, % at 3 µM. AID 624037. CHO-K1 hM5 cells, Fluo-8 calcium fluorescence; 0% DMSO wells, 100% maximal acetylcholine response;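 active = activation above the run's mean over test compounds plus 3 SD, cut at about 23% in these data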;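 note: signal is peak over basal fluorescence ratio across the kinetic read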
# CHRM5 antagonist: blocks acetylcholine activation of human M5 receptor | P08912 | CHO-hM5 cells, Fluo-8 calcium fluorescence, ACh EC80 | inhibition, % at 3 µM | 360,000 tested, 0.59% active;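 active = inhibition above a per-plate cutoff, the mean of that plate's test compounds plus 3 SD, cut at about 27% in these data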;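 note: 0% = acetylcholine EC80 with DMSO and 100% = DMSO without agonist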
# M4 antag: blocks acetylcholine activation of human M4 receptor; P08173; CHO-hM4 cells, ACh EC80, Fluo-8 calcium fluorescence; inhibition, % at 3 µM; 360,000 tested, 0.73% active; AID 624125;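 active = inhibition above its plate's cutoff, the mean inhibition of sample wells plus 3 SD, cut at about 27% in these data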;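 note: 0% = acetylcholine EC80 with DMSO and 100% = DMSO without agonist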
# M4 PAM: potentiates acetylcholine response at human M4 receptor. P08173. CHO-K1 hM4/Gqi5, Fluo-8 calcium fluorescence, ACh EC20; 0% = ACh EC20, 100% = maximal ACh. activation, % at 3 µM. 360,000 tested, 0.4% active;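 active = activation above its plate's cutoff, the mean activation of sample wells plus 3 SD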
# Active calls of the source: *. A selection: hits, their analogues and other compounds. The true share with any hit is near 1.9%.
SMILES,M5 PAM,M4 ag,M5 ag,CHRM5 antagonist,M4 antag,M4 PAM
Fc1ccc(Nc2nnc(C(F)(F)F)s2)cc1Cl,-22,11,-3,32*,12,-8
CCOC(=O)c1sc(NC(=O)COC(=O)CNC(=O)C2CCCCC2)c(C(=O)OCC)c1C,-3,0,-2,2,8,0
CCCCn1c(NCCN(C)C)nc2c1c(=O)[nH]c(=O)n2C,22*,1,-7,-3,-4,12
O=C(Nc1ccc(F)cc1)C1CCCN(S(=O)(=O)c2cccc3nonc23)C1 (centres undefined),1,3,-1,5,-18,3
CC(=O)C(C(c1ccccc1)N1CCCc2ccccc21)N1CCOCC1 (centres undefined),-11,0,-5,13,12,0
COCCCNc1cc(C)nc2ccccc12,3,2,-8,6,-1,7
Cc1cc(NC(=O)CSc2ccnc(=O)[nH]2)no1,-3,0,-1,-1,0,-3
Cc1ccc(C)c(CNS(=O)(=O)c2c(C)[nH]c(C)c2C(=O)N2CCCCC2)c1,19*,1,1,-18,2,14
CC(C)N(CC#CCC(O)(c1ccccc1)C1CCCC1)CCO (centres undefined),-19,2,-9,47*,14,-17
COc1cc2ccccc2cc1C(=O)Nc1ccc(Cl)cn1,-2,0,0,3,1,-1
COc1ccc(C2SCC(=O)N2c2c(C)n(C)n(-c3ccccc3)c2=O)cc1OC (centres undefined),33*,1,5,0,-7,7
Cc1ccc(Cl)cc1NC(=O)CSc1sc2c(O)cc(=O)[nH]c2c1C#N,-5,1,-4,14,4,-1
CCOC(=O)[C@]12CCCC=C1N(Cc1ccccc1)C(=O)[C@H](CC(=O)N1CCCC1)C2,-8,4,0,5,2,15
COc1ccc([C@H]2N[C@]3(CCCN(Cc4ccccc4)C3=O)[C@H]3C(=O)N(C)C(=O)[C@@H]23)cc1,-1,1,0,1,-3,6
CC(C)Cn1c(=O)c(CCC(=O)Nc2ccc(N3CCOCC3)cc2)nc2cc(Cl)ccc21,-1,1,-5,4,-7,-10
COc1ccc(/C=C\C(=O)O[C@@H]2C(O)C(O[C@@H]3OC(C)[C@H](O[C@@H]4OCC(O[C@H]5O[C@H](CO)[C@@H](O)C(O)C5O)C(O)C4O)C(O)C3O)[C@H](OC(=O)[C@]34CCC(C)(C)C[C@@H]3C3=CCC5[C@@]6(C)CC(O)C(O[C@@H]7OC(CO)C(O)[C@H](O)[C@H]7O)[C@@](C)(C(=O)O)C6CC[C@@]5(C)[C@]3(CO)CC4)O[C@H]2C)cc1 (some centres undefined),-27,147*,50*,48*,79*,-14
O=C1C=C(O)c2cccc(O)c2C1=O,3,0,4,3,-2,4
CCCC1(C(=O)OCC)NC(c2cc(OC)c(OC)c(OC)c2)C2C(=O)N(CC)C(=O)C21 (centres undefined),-1,2,1,-5,-3,35*
CC(C1=C(CCN(C)C)Cc2ccccc21)c1ccccn1 (centres undefined),-37,0,-13,7,64*,-10
COC(=O)[C@@]12C[C@@H](CC(=O)N3CCN(C(=O)C4CC4)CC3)C(=O)N(Cc3ccco3)C1=CCC(C)(C)C2,-2,2,-1,-2,-8,7
Cc1cccc(NC(=S)N(CCCN2CCOCC2)C(C)c2cc3ccccc3o2)c1C (centres undefined),-4,0,-6,4,2,1
CN1CCc2cc3c(c4c2[C@H]1[C@H](O)c1ccccc1-4)OCO3,2,-1,-12,-2,5,1
CC(C)C(=O)Nc1cc(=O)[nH]c2ncnn12,1,0,-2,-3,-11,19*
CCOC(=O)c1nn(-c2ccc(F)cc2)c(=O)cc1OCC(=O)Nc1cccc(C)c1,-5,-1,5,-5,-26,24*
COc1ccc(CCC(=O)Nc2cccc(S(=O)(=O)N3CCOCC3)c2)cc1OC,-7,6,1,5,-6,5
SMILES,M5 PAM,M4 ag,M5 ag,CHRM5 antagonist,M4 antag,M4 PAM
O=C(NC(Cc1ccccc1)C(=O)O)/C(=C/c1ccc(Br)cc1)NC(=O)c1ccc(Br)o1 (centres undefined),-5,0,-4,9,-1,19*
Cc1ccc(S(=O)(=O)NCC2CCC(C(=O)NCCCN3CCCC3=O)CC2)cc1 (centres undefined),9,1,0,-13,0,1
C[C@H](CO)N1C[C@H](C)[C@@H](CN(C)Cc2ccccc2F)Oc2ncc(Br)cc2C1=O,-3,2,-1,1,-12,6
S=C1N(c2ccccc2)C(c2ccc(Cl)cc2)N2CCCN12 (centres undefined),-43,0,-11,25,42*,-19
Cc1sc2ncnc(N3CCN(S(=O)(=O)c4ccc(C(C)(C)C)cc4)CC3)c2c1C,-3,2,2,12,-6,6
CCOc1ccc(NS(=O)(=O)c2ccc(C(=O)NCC(c3ccco3)N3CCCC3)cc2)cc1 (centres undefined),5,34*,12,6,-15,-1
Cc1ccc(N(C(=O)CS(=O)CC(=O)Nc2ccc(F)cc2)C(C(=O)NC2CCCCC2)c2ccco2)cc1 (centres undefined),2,1,-2,-2,3,-2
CCn1nnnc1SCC(=O)NCc1cccs1,18*,0,-5,-3,3,0
COc1cc(/C=N/N2CCCCC2)cc(OC)c1O,0,3,11,-3,2,0
CCCS(=O)(=O)n1nc(-c2ccc(OC)cc2)cc1N,-8,1,-1,8,31*,-14
COc1ccc(C(=O)Nc2c3c(nn2-c2ccc(Cl)cc2)CS(=O)(=O)C3)cc1,25*,1,5,-83,-6,-4
OC(CCCN1CCCCC1)(c1ccccc1)c1ccc(C(F)(F)F)cc1 (centres undefined),-31,5,-12,13,50*,-11
CC(=O)Nc1cc(S(=O)(=O)C(F)(F)F)ccc1Cl,19*,0,-2,-10,-2,1
C=CC[C@H](CC(=O)NCCO)C(=O)N[C@H](COC(=O)[C@H](CC=C)CC(=O)OC(C)(C)C)c1ccccc1,-8,5,0,10,-5,-1
O=S(=O)(c1ccccc1)N1N=C(c2cccs2)CC1c1ccc(Br)cc1 (centres undefined),-2,0,-1,-7,-8,21*
COc1ccc(S(=O)(=O)N2CCC(C(=O)NCCc3ccccc3)CC2)cc1OC,4,3,1,-1,-7,2
Cc1ccc(NS(=O)(=O)c2ccc(C(=O)N3CCC3)cc2)cc1,-10,5,7,11,8,-4
CCn1nccc1C(=O)NC1=C(C#N)CCC1,1,1,1,3,12,-8
CCN(CC)CCN1C(=O)/C(=C\c2ccc(Cl)c([N+](=O)[O-])c2)SC1=Nc1ccc(OC)cc1,1,3,-4,30*,19,-18
CCCCCCCCN1C(=O)[C@H](CC(=O)NCCc2ccccc2OC)C[C@@]2(C(=O)OCC)CCC=C12,1,0,-3,13,-8,2
Cc1cc(C)cc(OCC(=O)NNC(=S)NC(=O)C2CC2)c1,-2,6,-3,28*,4,9
O=C(CN1C(=O)COc2ccccc21)NCc1ccc(C(=O)O)cc1,-5,2,3,3,28*,10
